In ChEMBL document CHEMBL1127577, “Identification of tricyclic analogs related to ellagic acid as potent/selective tyrosine protein kinase inhibitors” (J Med Chem, 1994) one finds IC50, Ki and Km data, which are given here for 45 compounds.

For series [1], the target named is cAMP-dependent protein kinase (PKA) (Homo sapiens, UniProt P22694+P17612+P22612). The experiment in a line: In vitro inhibitory activity against protein kinase A. Type of series: protein assay, unidentified. The procedure, abridged: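 PKA catalytic subunit, 0.8 unit/assay, with Kemptide (LRRASLG) at 10 µg/mL. Buffers and procedure as for the src assay: 50 mM HEPES pH 7.4, 0.015% Brij 35, 0.1 mM EDTA, [γ-32P]ATP transfer, phosphoric acid stop, filter capture. Six inhibitor concentrations in triplicate; IC50 from mean of ≥2 determinations.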

Series [2] has as its target Proto-oncogene tyrosine-protein kinase Src (Homo sapiens, UniProt P12931). Put plainly: Tested for in vitro inhibitory activity against tyrosine protein kinase pp60 c-src. The procedure, abridged:
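pp60c-src purified from human platelet membrane vesicles by anti-src immunoaffinity chromatography. Reaction stopped after 45 min with 5% phosphoric acid; nitrocellulose filter capture. Six inhibitor concentrations in triplicate; IC50 from mean of ≥2 determinations.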

The nature of series [3]: Reaction rate parameter value for phosphate with transfer with respect to ATP. An outline of the steps: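 Platelet pp60c-src, same peptide-phosphorylation assay run at four ATP levels (5, 50, 400 µM, 2 mM), six inhibitor concentrations in triplicate at each. Apparent KM and Vmax shifts used to pick an inhibition model; data fitted for KM, Vmax and KI, with fit quality given as RMS. Values from a representative experiment with substrate-only controls.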

Several values for one entry are separate records, joined by “and”; a condition that tells them apart may be missing. Equal values may be shown once. Bounds are passed on as bounds.

Chain of Proto-oncogene tyrosine-protein kinase Src (P12931 2-536 limits assumed): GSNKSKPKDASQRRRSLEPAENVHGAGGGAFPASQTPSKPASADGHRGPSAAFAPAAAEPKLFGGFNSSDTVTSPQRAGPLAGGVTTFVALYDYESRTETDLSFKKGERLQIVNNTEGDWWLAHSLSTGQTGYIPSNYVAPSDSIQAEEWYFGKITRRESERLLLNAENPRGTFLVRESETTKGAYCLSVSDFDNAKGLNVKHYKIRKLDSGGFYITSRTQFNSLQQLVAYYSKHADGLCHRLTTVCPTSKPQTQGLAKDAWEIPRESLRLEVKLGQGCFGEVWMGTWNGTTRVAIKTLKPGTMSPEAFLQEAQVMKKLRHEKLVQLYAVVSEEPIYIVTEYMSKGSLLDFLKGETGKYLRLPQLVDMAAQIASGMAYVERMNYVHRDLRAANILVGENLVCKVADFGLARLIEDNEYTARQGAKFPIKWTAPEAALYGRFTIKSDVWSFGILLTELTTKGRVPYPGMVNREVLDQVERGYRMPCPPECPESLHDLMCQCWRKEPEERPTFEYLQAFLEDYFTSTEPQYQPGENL

As for `Oc1cc2[nH]c3c(O)c(O)ccc3c2cc1O`, the values for the IC50 in series [1] and in series [2] were 47 µM and 0.8 µM, respectively.
The like results for `O=S(=O)(c1ccccc1)n1c2cc(O)c(O)cc2c2cc(O)c(O)cc21` were, in that order, over 600 µM and 24 µM.
The corresponding values for `O=c1c2cc(O)c(O)cc2c2cc(O)c(O)cc2n1Cc1ccc([N+](=O)[O-])cc1` are 8.4 µM and 0.9 µM.
As for `CC(C)(C)c1ccc(C(=O)n2c3cc(O)c(O)cc3c3ccc(O)c(O)c32)cc1`, the IC50 – broadly, the point on the concentration scale where inhibition reaches its midpoint – in series [1] came out at 50 µM; in series [2], 0.7 µM.
The like results for `Cc1cccc(Cn2c3cc(O)c(O)cc3c3ccc(O)c(O)c32)c1` were, in that order, 23 µM and 1.7 µM.
`O=[N+]([O-])c1ccc(S(=O)(=O)n2c3cc(O)c(O)cc3c3ccc(O)c(O)c32)cc1`: the IC50 in series [1] is 168 µM; in series [2], 12 µM.
The like results for `O=C(CCc1ccccc1)n1c2cc(O)c(O)cc2c2ccc(O)c(O)c21` were, in that order, 2.3 µM and 0.4 µM.
With `O=S(=O)(c1ccccc1)c1ccc(Cn2c3cc(O)c(O)cc3c3ccc(O)c(O)c32)cc1`, the IC50 in series [1] worked out at 317 µM; in series [2] it was 0.6 µM.
The corresponding values for `O=C(c1ccccc1)n1c2cc(O)c(O)cc2c2ccc(O)c(O)c21` are 240 µM and 0.9 µM.
The corresponding values for `O=c1c2cc(O)c(O)cc2c2cc(O)c(O)cc2n1Cc1ccc(S(=O)(=O)c2ccccc2)cc1` are 51 µM and 2 µM.
For the compound `Oc1cc2c3ccc(O)c(O)c3n(CCCc3ccccc3)c2cc1O`, the IC50 in series [1] and in series [2] was 0.5 µM each time.
For the compound `O=C(c1ccc(-c2ccccc2)cc1)n1c2cc(O)c(O)cc2c2ccc(O)c(O)c21`, the values for the IC50 in series [1] and in series [2] were 3.2 µM and 0.6 µM, respectively.
Take `CCn1c(=O)c2c(O)c(O)ccc2c2cc(O)c(O)cc21`: the IC50 in series [1] came to 541 µM; in series [2] it was 11 µM.
With `CC(C)(C)c1ccc(C(=O)n2c3cc(O)c(O)cc3c3c(Br)cc(O)c(O)c32)cc1`, the figures for the IC50 in series [1] and in series [2] were 40 µM and 12 µM, respectively.
Regarding `O=c1c2c(O)c(O)ccc2c2cc(O)c(O)cc2n1Cc1ccc([N+](=O)[O-])cc1`, the IC50 in series [1] stood at 309 µM; in series [2] it was 61 µM.
The corresponding values for `Oc1cc2c3cc(O)c(O)cc3n(Cc3cccnc3)c2cc1O` are 108 µM and 8 µM.
As for `O=C(c1ccc(C(F)(F)F)cc1)n1c2cc(O)c(O)cc2c2c(Br)cc(O)c(O)c21`, the IC50 in series [1] worked out at 7 µM; in series [2], 2 µM.
In the case of `O=C(c1ccc(C(F)(F)F)cc1)n1c2cc(O)c(O)cc2c2ccc(O)c(O)c21`, the IC50 in series [1] was determined as 10 µM; in series [2], 0.7 µM.
The like results for `N#Cc1ccc(Cn2c3cc(O)c(O)cc3c3ccc(O)c(O)c32)cc1` were, in that order, 275 µM and 0.4 µM.
On to `Oc1cc2c3ccc(O)c(O)c3n(Cc3c(Cl)cccc3Cl)c2cc1O`, for which the IC50 in series [1] came to 435 µM; in series [2], 0.9 µM.
On to `CS(=O)(=O)c1ccc(C(=O)n2c3cc(O)c(O)cc3c3c(Br)cc(O)c(O)c32)cc1`, for which the IC50 in series [1] was found to be 4 µM; in series [2], 9 µM.
The like results for `Oc1cc2c3cc(O)c(O)cc3n(Cc3ccccc3)c2cc1O` were, in that order, 115 µM and 7 µM.
The corresponding values for `Oc1cc2nc(O)c3c(O)c(O)ccc3c2cc1O` are 92 µM and 0.9 µM.
The like results for `Oc1cc2c3ccc(O)c(O)c3n(Cc3ccccc3)c2cc1O` were, in that order, 210 µM and 2 µM.
Regarding `Oc1cc2[nH]c3cc(O)c(O)cc3c2cc1O`, in series [3], the Ki (commonly a dissociation constant, usually derived from enzyme kinetics or from competition with a known ligand) is 1.06 µM and 0.53 µM. The Km – broadly, the concentration of substrate that gives half-maximal velocity – in series [3] was 68.1 µM and 29.2 µM. In addition, the IC50 amounted to 58 µM in series [1] and 1.5 µM in series [2].
In the case of `O=C(c1ccccc1)n1c2cc(O)c(O)cc2c2cc(O)c(O)cc21`, the values for the IC50 in series [1] and in series [2] were 415 µM and 4 µM, respectively.
The like results for `O=c1oc2c(O)c(O)cc3c(=O)oc4c(O)c(O)cc1c4c23` [ELLAGIC ACID] were, in that order, 0.6 µM and 0.3 µM.
The like results for `O=S(=O)(c1ccccc1)n1c2cc(O)c(O)cc2c2ccc(O)c(O)c21` were, in that order, 250 µM and 15 µM.
Take `Oc1cc2c3ccc(O)c(O)c3n(Cc3ccc(Br)cc3)c2cc1O`: the IC50 in series [1] is 374 µM; in series [2], 3.4 µM.
Take `O=C(c1ccc(Br)cc1)n1c2cc(O)c(O)cc2c2ccc(O)c(O)c21`: the IC50 in series [1] came out at 4.2 µM; in series [2], 1.4 µM.
The corresponding values for `O=c1c2cc(O)c(O)cc2c2cc(O)c(O)cc2n1Cc1ccc(Cl)c(Cl)c1` are 20 µM and 1.3 µM.
The like results for `O=c1c2c(O)c(O)ccc2c2cc(O)c(O)cc2n1Cc1ccc(S(=O)(=O)c2ccccc2)cc1` were, in that order, 634 µM and 7.2 µM.
Consider `O=c1c2c(O)c(O)ccc2c2cc(O)c(O)cc2n1Cc1ccccc1`, for which the half-inhibitory concentration (IC50) in series [1] amounted to 284 µM; in series [2], 21 µM.
Consider `N#Cc1ccc(Cn2c3cc(O)c(O)cc3c3c(Br)cc(O)c(O)c32)cc1`, for which the values for the IC50 in series [1] and in series [2] were 6.6 µM and 0.9 µM, respectively.
With `O=S(=O)(Cc1ccccc1)n1c2cc(O)c(O)cc2c2ccc(O)c(O)c21`, the results for the IC50 in series [1] and in series [2] were 78 µM and 14 µM, respectively.
The like results for `O=C(c1ccc2ccccc2c1)n1c2cc(O)c(O)cc2c2ccc(O)c(O)c21` were, in that order, 1 µM and 0.5 µM.
The corresponding values for `CS(=O)(=O)c1ccc(C(=O)n2c3cc(O)c(O)cc3c3ccc(O)c(O)c32)cc1` are 40 µM and 0.4 µM.
With `O=S(=O)(c1cc(Cl)ccc1Cl)n1c2cc(O)c(O)cc2c2ccc(O)c(O)c21`, the IC50 in series [1] was 223 µM; in series [2] it was 7.7 µM.
For the compound `O=c1c2c(O)c(O)ccc2c2cc(O)c(O)cc2n1Cc1ccc(Cl)c(Cl)c1`, the IC50 in series [1] worked out at 410 µM; in series [2] it was 197 µM.
The corresponding values for `Oc1cc2[nH]c3c(O)c(O)cc(Br)c3c2cc1O` are 17 µM and 0.6 µM.
As for `O=C(c1cccc([N+](=O)[O-])c1)n1c2cc(O)c(O)cc2c2ccc(O)c(O)c21`, the IC50 is 1.5 µM in series [1] and 0.6 µM in series [2].
Take `Oc1cc2c3ccc(O)c(O)c3n(Cc3ccc(C(F)(F)F)cc3)c2cc1O`: the figures for the IC50 in series [1] and in series [2] were 50 µM and 9 µM, respectively.
The corresponding values for `CCn1c(=O)c2cc(O)c(O)cc2c2cc(O)c(O)cc21` are over 2000 µM and 4.1 µM.
`Oc1cc2nc(O)c3cc(O)c(O)cc3c2cc1O`: the results for the IC50 in series [1] and in series [2] were over 800 µM and 1 µM, respectively.
For `O=c1c2cc(O)c(O)cc2c2cc(O)c(O)cc2n1Cc1ccccc1`, the IC50 in series [1] was found to be 390 µM; in series [2] it was 5.4 µM.
